# Experimental data as given in ChEMBL document CHEMBL2384912, “Design, synthesis, and inhibitory activity of potent, photoswitchable mast cell activation inhibitors” (J Med Chem, 2013).
# Activity calls are given as the source filed them. The calls are words filed in the database; no cut-off is given here.
# Tests used:
# [1] = test system: LAD2; experiment: Inhibition of human LAD2 mast cell activation assessed as compound 48/80-induced degranulation incubated for 30 mins prior to compound 48/80 challenge by beta-hexosaminidase release assay; type: functional, cell-based
# Summary of the method: (§1)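 Supernatant was incubated with 2 mg/mL p-nitrophenyl-N-acetyl-D-glucosaminide in citrate buffer pH 4.5 for 1 h at 37 °C and stopped with 0.4 M glycine. A405 was read; % release = supernatant/(supernatant + lysate) × 100.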
# [2] = Ratio of DSCG IC50 to compound IC50 for human LAD2 mast cell; type: functional
# [3] = test system: LAD2; experiment: Inhibition of human LAD2 mast cell activation assessed as compound 48/80-induced degranulation at 10 to 20 uM incubated for 30 mins prior to compound 48/80 challenge by beta-hexosaminidase release assay in presence of UV light; type: functional, cell-based
# [4] = test system: LAD2; experiment: Inhibition of human LAD2 mast cell activation assessed as compound 48/80-induced degranulation at 10 to 20 uM incubated for 30 mins prior to compound 48/80 challenge by beta-hexosaminidase release assay; type: functional, cell-based; summary of the method: as §1
# [5] = test system: LAD2; experiment: Inhibition of human LAD2 mast cell activation assessed as compound 48/80-induced degranulation at 100 uM incubated for 30 mins prior to compound 48/80 challenge by histamine release assay; type: functional, cell-based
# Summary of the method: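 Supernatant histamine was derivatized: NaOH, then 0.25% o-phthalaldehyde in MeOH for 4 min at room temperature, then HCl. Fluorescence was read at ex 360/em 450 nm; n = 3.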
# [6] = test system: LAD2; experiment: Inhibition of human LAD2 mast cell activation assessed as compound 48/80-induced degranulation at 10 uM incubated for 30 mins prior to compound 48/80 challenge by beta-hexosaminidase release assay; type: functional, cell-based; summary of the method: as §1
# [7] = test system: LAD2; experiment: Inhibition of human LAD2 mast cell activation assessed as compound 48/80-induced degranulation at 200 to 400 uM incubated for 30 mins prior to compound 48/80 challenge by beta-hexosaminidase release assay in presence of UV light; type: functional, cell-based
# [8] = test system: LAD2; experiment: Inhibition of human LAD2 mast cell activation assessed as compound 48/80-induced degranulation at 200 to 400 uM incubated for 30 mins prior to compound 48/80 challenge by beta-hexosaminidase release assay; type: functional, cell-based; summary of the method: as §1
# [9] = test system: LAD2; experiment: Inhibition of human LAD2 mast cell activation assessed as compound 48/80-induced degranulation at 1000 uM incubated for 30 mins prior to compound 48/80 challenge by beta-hexosaminidase release assay; type: functional, cell-based; summary of the method: as §1
# [10] = test system: LAD2; experiment: Inhibition of human LAD2 mast cell activation assessed as 1.0 uM compound 48/80-induced degranulation incubated for 30 mins prior to compound 48/80 challenge by beta-hexosaminidase release assay; type: functional, cell-based; summary of the method: as §1
# [11] = test system: LAD2; experiment: Inhibition of human LAD2 mast cell activation assessed as 0.1 uM compound 48/80-induced degranulation incubated for 30 mins prior to compound 48/80 challenge by beta-hexosaminidase release assay; type: functional, cell-based; summary of the method: as §1
compound,measurement,setting,value
O=C([O-])c1cc(=O)c2c(OCc3cccc(/N=N/c4cccc(COc5cccc6oc(C(=O)[O-])cc(=O)c56)c4)c3)cccc2o1.[Na+].[Na+],IC50,[1],10 µM
same,Ratio IC50,[2],100
O=C(O)c1cc(=O)c2c(OCc3ccc(/N=N/c4ccc(COc5cccc6oc(C(=O)O)cc(=O)c56)cc4)cc3)cccc2o1,inhibition,[3],Active
same,inhibition,[4],Active
O=C(O)c1cc(=O)c2c(OCc3cccc(/N=N/c4cccc(COc5cccc6oc(C(=O)O)cc(=O)c56)c4)c3)cccc2o1,inhibition,[5],Active
same,inhibition,[6],Active
same,inhibition,[3],Active
same,inhibition,[4],Active
O=C(O)c1cc(=O)c2cc(/N=N/c3ccc4oc(C(=O)O)cc(=O)c4c3)ccc2o1,inhibition,[7],Active
same,inhibition,[8],Active
O=C(O)c1cc(=O)c2c(OCc3cccc(/N=N/c4cccc(COc5cccc6oc(C(=O)O)cc(=O)c56)c4)c3)cccc2o1 (mixture of isomers),inhibition,[3],Active
same,inhibition,[4],Active
O=C(O)c1cc(=O)c2c(OCC(O)COc3cccc4oc(C(=O)O)cc(=O)c34)cccc2o1 [CROMOLYN SODIUM],IC50,[1],> 1000 µM
same,inhibition,[9],Active
same,inhibition,[10],inactive
same,inhibition,[11],Active
same,Activity,[5],inactive
O=C([O-])c1cc(=O)c2c(OCc3ccc(/N=N/c4ccc(COc5cccc6oc(C(=O)[O-])cc(=O)c56)cc4)cc3)cccc2o1.[Na+].[Na+],IC50,[1],28 µM
same,Ratio IC50,[2],100
O=C(O)c1cc(=O)c2cc(/N=N/c3ccc4oc(C(=O)O)cc(=O)c4c3)ccc2o1 (mixture of isomers),inhibition,[7],Active
same,inhibition,[8],Active
O=C(O)c1cc(=O)c2c(OCc3ccc(/N=N/c4ccc(COc5cccc6oc(C(=O)O)cc(=O)c56)cc4)cc3)cccc2o1 (mixture of isomers),inhibition,[3],Active
same,inhibition,[4],Active
